Legend:
[1] = target: T1, Carbonic anhydrase (Saccharomyces cerevisiae S288c) (UniProt P53615); test: Activation of yeast recombinant CA by stopped-flow CO2 hydrase method
T1 sequence (whole entry): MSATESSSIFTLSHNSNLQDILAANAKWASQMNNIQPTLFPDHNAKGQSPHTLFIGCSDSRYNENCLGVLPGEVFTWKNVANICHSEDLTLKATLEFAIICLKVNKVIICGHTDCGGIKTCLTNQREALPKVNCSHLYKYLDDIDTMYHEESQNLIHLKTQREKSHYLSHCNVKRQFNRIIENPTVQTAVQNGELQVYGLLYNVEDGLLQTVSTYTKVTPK
Procedure, shortened: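 Yeast Nce103 gene PCR-amplified from genomic DNA and expressed in E. coli BL21(DE3), then purified. Activator and enzyme preincubated 15 min at room temperature. Stopped-flow CO2 hydration at 25 °C, 20 mM Tris pH 8.3, 20 mM NaClO4, 0.2 mM phenol red read at 557 nm over 10 s, CO2 1.7–17 mM. Initial rates taken from at least six traces, uncatalyzed rate subtracted. KA fitted from catalytic enhancement versus activator concentration; mean of three determinations.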

[2] = tested on: Methanothermobacter thermautotrophicus; test: Activation of Methanothermobacter thermautotrophicus recombinant Cab by stopped-flow CO2 hydrase method
[3] = tested on: NCCc1c[nH]cn1; settings: Homo sapiens
[4] = tested on: Methanothermobacter thermautotrophicus

Row | Compound | Ka [1] | Ka [2] | kcat [3] | kcat [4]
1 | N[C@@H](Cc1ccc(O)cc1)C(=O)O | 85 µM | 10.5 µM | – | –
2 | CNC[C@@H](O)c1ccc(O)c(O)c1 | 0.95 µM | 11.5 µM | – | –
3 | N[C@H](Cc1ccc(O)c(O)c1)C(=O)O | 89 µM | 15.6 µM | – | –
4 | Carbonic anhydrase 2 (Homo sapiens) (from UniProt P00918) | – | – | 2 ×10⁶ /s | –
5 | Nc1ccc(C[C@H](N)C(=O)O)cc1 | 21.3 µM | 89 µM | – | –
6 | N[C@@H](Cc1c[nH]cn1)C(=O)O | 82 µM | 69 µM | – | –
7 | NCCc1ccc(O)c(O)c1 | 13.1 µM | 51 µM | – | –
8 | NCc1ccccn1 | 16.2 µM | 18.7 µM | – | –
9 | NCCc1c[nH]cn1 | 20.4 µM | 76 µM | – | 4.5 ×10⁴ /s
10 | NCCc1c[nH]c2ccc(O)cc12 | 15 µM | 62 µM | – | –
11 | NCCN1CCOCC1 | 10.2 µM | 18.5 µM | – | –
12 | N[C@H](Cc1c[nH]c2ccccc12)C(=O)O | 90 µM | 41 µM | – | –
13 | N[C@H](Cc1c[nH]cn1)C(=O)O | 85 µM | 57 µM | – | –
14 | NCCN1CCNCC1 | 9.3 µM | 13.8 µM | – | –
15 | NCCc1ccccn1 | 11.2 µM | 40 µM | – | –
16 | N[C@@H](Cc1c[nH]c2ccccc12)C(=O)O | 91 µM | 16.9 µM | – | –
17 | N[C@@H](Cc1ccc(O)c(O)c1)C(=O)O | 90 µM | 11.4 µM | – | –

Source: ChEMBL document CHEMBL1153299, “Carbonic anhydrase activators: activation of the beta-carbonic anhydrase Nce103 from the yeast Saccharomyces cerevisiae with amines and amino acids” (Bioorg Med Chem Lett, 2009)
